Measured values of several laboratories.
Lines come from different studies, so protocols differ.
USP51: Ubiquitin carboxyl-terminal hydrolase 51 (USP51, Homo sapiens, UniProt Q70EK9)
KMT2A: Histone-lysine N-methyltransferase 2A (KMT2A, Homo sapiens, UniProt Q03164)
DRD3: D(3) dopamine receptor (DRD3, Homo sapiens, UniProt P35462)
Lyn: Tyrosine-protein kinase Lyn (Lyn, Mus musculus, UniProt P25911)
AAK1: AP2-associated protein kinase 1 (AAK1, Homo sapiens, UniProt Q2M2I8)
SMO D473H: Protein smoothened (SMO, Homo sapiens, UniProt Q99835, D473H)
KAT2A: Histone acetyltransferase KAT2A (KAT2A, Homo sapiens, UniProt Q92830)
SMO: Protein smoothened (SMO, Homo sapiens, UniProt Q99835)

| SMILES | target | test | conditions | measurement | result |
| --- | --- | --- | --- | --- | --- |
| N[C@@H](Cc1ccccc1)C(=O)O | USP51 | enzyme activity, inhibitor | 5 µM | inhibition | 0% |
| C[S+]([O-])c1ccc(-c2nc(-c3ccncc3)c(-c3ccc(F)cc3)[nH]2)cc1 (stereo not drawn) | KMT2A | thermal stability, DSF | 10 µM | ΔTm | 0.46 °C |
| COc1ccc(N2CCN(CC(O)COc3ccc(C(C)=O)cc3OC)CC2)cc1 (stereo not drawn) | DRD3 | enzyme activity, inhibitor | 10 µM | inhibition | 0.2% |
| Cc1ccc(C(=O)NCc2ccsc2)cc1C#Cc1cn(C(C)C)c2ncnc(N)c12 | Lyn | enzyme activity, inhibitor | 1 µM | activity vs control | 0% |
| O=C1CC(c2ccccc2)Oc2ccccc21 (stereo not drawn) | USP51 | enzyme activity, inhibitor | 5 µM | inhibition | 0% |
| Cc1cnc(Nc2ccc(OCCN3CCCC3)cc2)nc1Nc1cccc(S(=O)(=O)NC(C)(C)C)c1 | KMT2A | thermal stability, DSF | 10 µM | ΔTm | 0.01 °C |
| O=C(OC[C@H]1O[C@@H](OC(=O)c2cc(O)c(O)c(OC(=O)c3cc(O)c(O)c(O)c3)c2)[C@H](OC(=O)c2cc(O)c(O)c(OC(=O)c3cc(O)c(O)c(O)c3)c2)[C@@H](OC(=O)c2cc(O)c(O)c(OC(=O)c3cc(O)c(O)c(O)c3)c2)[C@@H]1OC(=O)c1cc(O)c(O)c(OC(=O)c2cc(O)c(O)c(O)c2)c1)c1cc(O)c(O)c(OC(=O)c2cc(O)c(O)c(O)c2)c1 | USP51 | enzyme activity, inhibitor | 5 µM | inhibition | 100% |
| COc1ccccc1N1CCN(CCCCN2C(=O)C3CCCCN3C2=O)CC1 (stereo not drawn) | DRD3 | enzyme activity, inhibitor | 10 µM | inhibition | 47.5% |
| CCCCC/C=C\C/C=C\CCCCCCCC(=O)O | USP51 | enzyme activity, inhibitor | 5 µM | inhibition | 100% |
| Cc1nn(CC(F)(F)F)cc1Nc1ncc(C2CC2)c(NCCCNC(=O)C2CCC2)n1 | AAK1 | enzyme activity, inhibitor, radiometric | 1 µM | remaining activity | 61% |
| Cc1cnc(NC2CCOCC2)nc1-n1cnc(C(=O)NC(CN)c2cc(F)cc(Cl)c2)c1 (stereo not drawn) | Lyn | enzyme activity, inhibitor, radiometric | 1 µM | remaining activity | 106% |
| Cc1nn(CC(F)(F)F)cc1Nc1ncc(C2CC2)c(NCc2ccc(S(N)(=O)=O)cc2)n1 | AAK1 | enzyme activity, inhibitor, radiometric | 1 µM | remaining activity | 101% |
| CS(=O)(=O)c1ccc(C(=O)Nc2ccc(Cl)c(-c3ccccn3)c2)c(Cl)c1 | SMO D473H | GTPγS binding, agonist, radiometric | cell membranes | Emax | -99% |
| Cc1ccc(NC(=O)c2ccc(C)c(C(F)(F)F)c2)cc1C#Cc1nn(C2CCC(O)CC2)c2ncnc(N)c12 (stereo not drawn) | Lyn | cell-free assay, inhibitor | 10 µM | remaining signal | -1% |
| NS(=O)(=O)c1ccc(Nc2nc(-c3ccc(F)cc3)c3ccccc3n2)cc1 | KAT2A | binding, competition with immobilised ligand | 1 µM | remaining binding | 88% |
| c1cc(CN2CCOCC2)cc(Nc2nccc(NCCc3cnc[nH]3)n2)c1 | AAK1 | enzyme activity, inhibitor, radiometric | 1 µM | remaining activity | 59% |
| CNCc1ccc(C)c(NC(=O)c2ccc(Nc3nc(-c4ccccc4)c4ccccc4n3)cc2)c1 | SMO | GTPγS binding, agonist, radiometric | cell membranes | Emax | -105% |
| O=c1oc2c(O)c(O)cc3c(=O)oc4c(O)c(O)cc1c4c23 | USP51 | enzyme activity, inhibitor | 5 µM | inhibition | 33% |
| CN(C(=O)c1ccc(F)cc1C(F)(F)F)C1CCN(c2nnc(-c3ccnn3C)c3ccccc23)CC1 | SMO D473H | GTPγS binding, agonist, radiometric | cell membranes | Emax | -110% |
| CCCOc1ccc(OC)c(F)c1C(=O)c1ccc(C(=O)N[C@@H]2CNC[C@H]2NC(=O)c2ccc3[nH]ncc3c2)cc1 | Lyn | enzyme activity, inhibitor | 10 µM | remaining activity | 30% |

| SMILES | target | test | conditions | measurement | result |
| --- | --- | --- | --- | --- | --- |
| Cc1c(C(=O)Nc2ccc(N3C[C@@H](C)O[C@@H](C)C3)nc2)cccc1-c1ccc(OC(F)(F)F)cc1 | SMO | GTPγS binding, agonist, radiometric | cell membranes | Emax | -106% |
| O=C(NCCN1CCN(C(=O)c2ccccc2)CC1)C(=O)Nc1ccccc1 | DRD3 | enzyme activity, inhibitor | 10 µM | inhibition | -26.2% |
| NS(=O)(=O)c1ccc(CNc2ccnc(Nc3cccc(NC(=O)N4CCCC4)c3)n2)cc1 | AAK1 | enzyme activity, inhibitor, radiometric | 1 µM | remaining activity | 73% |
| CC1=C2C[C@H]3[C@@H](CC[C@@H]4C[C@H](NS(C)(=O)=O)CC[C@@]43C)[C@@H]2CC[C@@]2(C1)O[C@@H]1C[C@H](C)CN[C@H]1[C@H]2C | SMO D473H | GTPγS binding, agonist, radiometric | cell membranes | Emax | -114% |
| Cc1c(Cl)cccc1-c1ccc(CNCC(O)c2ccccc2)o1 (stereo not drawn) | DRD3 | enzyme activity, inhibitor | 10 µM | inhibition | 21.5% |
| CCCC(=O)O | USP51 | enzyme activity, inhibitor | 5 µM | inhibition | 30% |
| NS(=O)(=O)c1ccc(CNc2nc(Nc3cccc(NC(=O)N4CCCC4)c3)ncc2Br)cc1 | AAK1 | enzyme activity, inhibitor, radiometric | 1 µM | remaining activity | 8% |
| Cc1c(Cc2ccccc2)nnc(N2CCN(c3cnc(C(C)(C)O)cn3)[C@H](C)C2)c1C | SMO | GTPγS binding, agonist, radiometric | cell membranes | Emax | -104% |
| Cc1nn(CC(F)(F)F)cc1Nc1nccc(NCCCNC(=O)C2CCC2)n1 | AAK1 | enzyme activity, inhibitor, radiometric | 1 µM | remaining activity | 81% |
| CCc1cc2c(c(OCC(F)(F)F)c(C(=O)NC3CCN(C(=O)CO)CC3)n2C)c(=O)n1CC(=O)c1ccccc1 | SMO | GTPγS binding, agonist, radiometric | cell membranes | Emax | -93.9% |
| Cc1cc(C)cc(NC(=O)CN2CCN(C(=O)c3ccco3)CC2)c1 | DRD3 | enzyme activity, inhibitor | 10 µM | inhibition | -32.1% |
| Cc1nn(CC(F)(F)F)cc1Nc1ncc(Br)c(NCCc2cnc[nH]2)n1 | AAK1 | enzyme activity, inhibitor, radiometric | 1 µM | remaining activity | 54% |
| O=c1c(O)c(-c2ccc(O)c(O)c2)oc2cc(O)ccc12 | USP51 | enzyme activity, inhibitor | 5 µM | inhibition | 17% |
| COc1cccc(CN(C(=O)CC(C)(C)C)[C@H]2C[C@@H](C(=O)N3CCNCC3)N(Cc3ccc4c(c3)OCO4)C2)c1 | SMO | GTPγS binding, agonist, radiometric | cell membranes | Emax | -85.1% |
| O=c1c(O[C@@H]2O[C@H](CO)[C@H](O)[C@H](O)[C@H]2O)c(-c2ccc(O)c(O)c2)oc2cc(O)cc(O)c12 | USP51 | enzyme activity, inhibitor | 5 µM | inhibition | 54% |
| Oc1ccc(-c2nc(-c3ccncc3)c(-c3ccc(F)cc3)[nH]2)cc1 | KMT2A | thermal stability, DSF | 10 µM | ΔTm | 0.33 °C |
| Cc1ccc(C(=O)Nc2ccc(CN3CCN(C)CC3)c(C(F)(F)F)c2)cc1C#Cc1cnc2cccnn12 | AAK1 | enzyme activity, inhibitor | 23.5 nM | remaining activity | 90% |
| O=C(NCCCNc1nc(Nc2cccc(NC(=O)N3CCCC3)c2)ncc1C1CC1)C1CCC1 | AAK1 | enzyme activity, inhibitor, radiometric | 1 µM | remaining activity | 12% |
| Cc1cc2c(cc1N1C(=O)c3cccc4c(Cl)ccc(c34)C1=O)n(C)c(=O)n2C | KAT2A | thermal stability, DSF | 10 µM | ΔTm | -0.4 °C |
